Data on 2 molecules can be found in ChEMBL document CHEMBL2321801, “Induction of ABCA1 and ABCG1 expression by the liver X receptor modulator cineole in macrophages” (Bioorg Med Chem Lett, 2013).

Calls of active or inactive are those of the source. No cut-off for these calls is given here.

Experiment [1] concerns the target T1, Oxysterols receptor LXR-alpha (Homo sapiens) (UniProt Q13133).
T1 sequence (whole entry): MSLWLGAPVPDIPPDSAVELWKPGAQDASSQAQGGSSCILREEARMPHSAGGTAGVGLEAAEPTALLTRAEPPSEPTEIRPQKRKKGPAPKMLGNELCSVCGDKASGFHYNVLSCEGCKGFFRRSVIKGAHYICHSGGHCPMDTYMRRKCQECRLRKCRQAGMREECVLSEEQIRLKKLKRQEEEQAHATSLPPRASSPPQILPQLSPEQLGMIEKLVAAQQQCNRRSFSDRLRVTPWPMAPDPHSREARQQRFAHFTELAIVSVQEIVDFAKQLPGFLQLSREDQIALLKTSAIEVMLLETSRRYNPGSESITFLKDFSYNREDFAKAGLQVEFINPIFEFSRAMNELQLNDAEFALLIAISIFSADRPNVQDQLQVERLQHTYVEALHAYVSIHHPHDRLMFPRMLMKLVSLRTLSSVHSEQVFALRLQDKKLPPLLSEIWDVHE
Briefly: Induction of recruitment of Trap220 peptide to LXRalpha (unknown origin) by TR-FRET LXR-alpha co-activator assay. The method in brief: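 Cell-free LanthaScreen TR-FRET LXR-α co-activator recruitment assay, run per kit instructions, with T0901317 as reference agonist.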
Background: TR-FRET usually uses a lanthanide donor and a delayed reading to cut background.

The target in experiment [2] is T2, Oxysterols receptor LXR-beta (Homo sapiens, UniProt P55055).
T2 sequence (P55055 whole entry): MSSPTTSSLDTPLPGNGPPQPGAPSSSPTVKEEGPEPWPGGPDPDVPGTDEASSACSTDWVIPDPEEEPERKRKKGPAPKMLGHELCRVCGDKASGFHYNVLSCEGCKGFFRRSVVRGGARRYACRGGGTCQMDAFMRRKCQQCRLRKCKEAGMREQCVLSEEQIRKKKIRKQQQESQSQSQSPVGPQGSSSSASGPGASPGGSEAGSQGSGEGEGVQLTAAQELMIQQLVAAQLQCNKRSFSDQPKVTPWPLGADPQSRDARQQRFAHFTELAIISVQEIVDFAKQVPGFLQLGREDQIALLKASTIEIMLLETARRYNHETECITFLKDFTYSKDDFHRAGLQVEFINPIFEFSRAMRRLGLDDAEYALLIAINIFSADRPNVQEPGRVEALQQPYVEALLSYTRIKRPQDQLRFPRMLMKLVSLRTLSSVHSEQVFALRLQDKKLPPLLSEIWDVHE
In words: Binding affinity to LXRbeta (unknown origin).

Experiment [3] addresses T3, Oxysterols receptor LXR-alpha (Homo sapiens, UniProt Q13133).
T3 sequence (Q13133 whole entry): T1 sequence (whole entry)
In words: Binding affinity to LXRalpha (unknown origin).

For experiment [4], the system named is HepG2. Briefly: Reduction in lipid accumulation in human HepG2 cells at 1 microM by Oil Red O staining. The experiment is classed as functional, cell-based.
Experiment [5] has as its target T4, Oxysterols receptor LXR-beta (Homo sapiens) (UniProt P55055).
T4 sequence (whole entry): T2 sequence (P55055 whole entry)
In words: Induction of recruitment of D22 peptide to LXRbeta (unknown origin) by TR-FRET LXR-alpha co-activator assay.

Experiment [6] relates to HepG2. Briefly: Downregulation of FAS protein expression in human HepG2 cells at 50 to 100 microM by immunoblotting. The experiment is classed as functional. The procedure, abridged:
(§1)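 Cells were preincubated 24 h in DMEM, then treated 24 h with 50 or 100 µM alongside a 1% DMSO vehicle. They were lysed in ice-cold Tris-HCl pH 7.4/EDTA/NaCl/0.5% Triton X-100 buffer with protease inhibitors. 30 µg protein was run on 10% SDS-PAGE and transferred to nitrocellulose. Blots were probed with target antibodies, with α-tubulin as reference, n = 3.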
(In western blotting, separated proteins are transferred to a membrane and probed.)

In experiment [7] the test system is HepG2. Briefly: Downregulation of SREBP-1c protein expression in human HepG2 cells at 50 to 100 microM by immunoblotting. The experiment is classed as functional. The procedure, abridged:
as §1

The subject of experiment [8] is HepG2. In words: Downregulation of LXRalpha protein expression in human HepG2 cells at 50 to 100 microM by immunoblotting. The experiment is classed as functional. The method in brief: as §1
In experiment [9] the test system is HepG2. Briefly: Downregulation of SCD-1 mRNA expression in human HepG2 cells at 50 to 100 microM by qPCR. The experiment is classed as functional. The method in brief:
(§2)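 Cells were preincubated 24 h in DMEM, then exposed 24 h to 50 or 100 µM (final) at 37 °C in 5% CO2. Vehicle was 1% DMSO, and each treatment was run at least in triplicate. Total RNA was extracted and transcripts were measured by qPCR relative to vehicle control, mean ± SE, n = 3.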
On the technique in general: Real-time PCR tracks product formation cycle by cycle.

Experiment [10] relates to HepG2. Briefly: Downregulation of FAS mRNA expression in human HepG2 cells at 50 to 100 microM by qPCR. The experiment is classed as functional. The procedure, abridged: as §2
Experiment [11] concerns HepG2. Briefly: Downregulation of LXRalpha mRNA expression in human HepG2 cells at 50 to 100 microM by qPCR. The experiment is classed as functional. The method in brief:
as §2

Experiment [12] relates to HepG2. Briefly: Downregulation of SREBP-1c mRNA expression in human HepG2 cells at 50 to 100 microM by qPCR. The experiment is classed as functional. The method in brief: as §2
Experiment [13] deals with HepG2. Briefly: Reduction in lipid accumulation in human HepG2 cells at 100 microM by Oil Red O staining. The experiment is classed as functional, cell-based.
Experiment [14] relates to HepG2. Briefly: Reduction in lipid accumulation in human HepG2 cells at 50 microM by Oil Red O staining. The experiment is classed as functional, cell-based.
In experiment [15] the test system is RAW264.7. Briefly: Induction of LXR-responsive genes in mouse RAW264.7 cells assessed as increase in ABCA1 protein expression measured at 100 microM by immunoblotting. The experiment is classed as functional, cell-based. The procedure, abridged:
as §1

Experiment [16] has as its system RAW264.7. In words: Induction of cholesterol efflux genes in mouse RAW264.7 cells assessed as increase in LXRbeta protein expression measured at 100 microM by immunoblotting. The experiment is classed as functional, cell-based. The procedure, abridged: as §1
For experiment [17], the system named is RAW264.7. Briefly: Induction of cholesterol efflux genes in mouse RAW264.7 cells assessed as increase in LXRalpha protein expression measured at 100 microM by immunoblotting. The experiment is classed as functional, cell-based. The method in brief:
as §1

Experiment [18] has as its system RAW264.7. In words: Induction of LXR-responsive genes in mouse RAW264.7 cells assessed as increase in Abca1 mRNA expression measured at 50 to 100 microM by qPCR. The experiment is classed as functional, cell-based. The method in brief:
as §2

Experiment [19] has as its system RAW264.7. In words: Induction of cholesterol efflux genes in mouse RAW264.7 cells assessed as increase in LXRbeta mRNA expression measured at 50 microM by qPCR. The experiment is classed as functional. The method in brief:
as §2

Experiment [20] deals with RAW264.7. In words: Induction of cholesterol efflux genes in mouse RAW264.7 cells assessed as increase in LXRbeta mRNA expression measured at 100 microM by qPCR. The experiment is classed as functional. The procedure, abridged: as §2
Experiment [21] has as its system RAW264.7. Briefly: Induction of cholesterol efflux genes in mouse RAW264.7 cells assessed as increase in LXRbeta mRNA expression measured by qPCR. The experiment is classed as functional, cell-based. The procedure, abridged: as §2
For experiment [22], the system named is RAW264.7. In words: Induction of cholesterol efflux genes in mouse RAW264.7 cells assessed as increase in LXRalpha mRNA expression measured at 50 to 100 microM by qPCR. The experiment is classed as functional. The procedure, abridged:
as §2

Experiment [23] concerns RAW264.7. Briefly: Induction of cholesterol efflux in mouse RAW264.7 cells assessed as reduction in cellular cholesterol level at 100 microM in presence of higher cholesterol relative to control. The experiment is classed as functional. More on the design: scale not given: the % may be the effect or the level left.
Experiment [24] concerns RAW264.7. Briefly: Induction of cholesterol efflux in mouse RAW264.7 cells assessed as reduction in cellular cholesterol level at 100 microM relative to control. More on the design: scale not given: the % may be the effect or the level left. The experiment is classed as functional.
The target in experiment [25] is T1, Oxysterols receptor LXR-alpha (Homo sapiens). In words: Agonist activity at LXRalpha (unknown origin) transfected in human CHO-K1 cells assessed as induction of transactivation at 50 to 200 microM by luciferase reporter gene transactivation assay relative to control. The experiment is classed as cell-based. The method in brief:
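CHO-K1 cells in DMEM/F12 with 10% heat-inactivated FBS and 1% penicillin/streptomycin, co-transfected with pGL4.35 GAL4-UAS luciferase reporter, pSV-β-galactosidase and a human LXRα plasmid (pFN26A). After 24 h, cells were treated 24 h with 50, 100 or 200 µM. Firefly luciferase was normalized to β-galactosidase in the same lysate and expressed vs control, mean ± SE, n = 3.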

Experiment [26] deals with RAW264.7. Briefly: Induction of LXR-responsive genes in mouse RAW264.7 cells assessed as increase in Abca1 mRNA expression measured at 50 to 100 microM by qPCR.
Experiment [27] concerns the target Oxysterols receptor LXR-beta (Homo sapiens) (UniProt P55055). In words: Agonist activity at LXRbeta (unknown origin) transfected in human CHO-K1 cells assessed as induction of transactivation by luciferase reporter gene transactivation assay relative to control.
Experiment [28] shares this target. In words: Agonist activity at LXRbeta (unknown origin) transfected in human CHO-K1 cells assessed as induction of transactivation at 50 microM by luciferase reporter gene transactivation assay relative to control.
For experiment [29] the target is unchanged. Briefly: Agonist activity at LXRbeta (unknown origin) transfected in human CHO-K1 cells assessed as induction of transactivation at 200 microM by luciferase reporter gene transactivation assay relative to control.
The target is the same in experiment [30]. In words: Agonist activity at LXRbeta (unknown origin) transfected in human CHO-K1 cells assessed as induction of transactivation at 100 microM by luciferase reporter gene transactivation assay relative to control.

Turning to `CCN(c1ccc(C(O)(C(F)(F)F)C(F)(F)F)cc1)S(=O)(=O)c1ccccc1`, the Activity entry in experiment [1] and in experiment [5] was “Dose-dependent effect” throughout. Also, the EC50 (usually the concentration giving half of the maximal effect) in experiment [2] was 10 nM; in experiment [3] it was 320 nM. In the experiment on HepG2 [4], the outcome was inactive.

Take `CC12CCC(CC1)C(C)(C)O2` [EUCALYPTOL]: the result in experiment [1] and in [5] was inactive. In addition, the “inhibition (INH)” value is 50% with HepG2 [6]; 25% in the experiment on HepG2 [7]; 40% with HepG2 [8]; 30% in the experiment with HepG2 [9]; 24% with HepG2 [10]; 10% in the experiment on HepG2 [11]. Besides, the “inhibition (INH)” value in the experiment on HepG2 [12] was 25%. In addition, the result with HepG2 [13], in the experiment on HepG2 [14], with RAW264.7 [15], in the experiment on RAW264.7 [16], with RAW264.7 [17] and in the experiment with RAW264.7 [18] was Active. The result with RAW264.7 [26] was Active. Further, the Activity was 35% in the experiment with RAW264.7 [19]; 50% with RAW264.7 [20]; “Dose-dependent effect” in the experiment on RAW264.7 [21]; 20% in the experiment on RAW264.7 [22]; 17% in the experiment on RAW264.7 [23]; 17% in the experiment on RAW264.7 [24]. Also, the Activity in [25] is over 75%; in experiment [27] it was “Dose-dependent effect”. The fold change (FC) came out at 1.4 in experiment [28], 2.3 in [29] and 2 in experiment [30].
